# Source: ChEMBL document CHEMBL3593168, “Structure-Based Design of Macrocyclic Coagulation Factor VIIa Inhibitors” (J Med Chem, 2015)
# Legend:
# [1] = molecular target: Coagulation factor VII/tissue factor (Homo sapiens, UniProt P08709); experiment: Inhibition of human recombinant TF/F7a complex using S2288 as substrate preincubated for 15 mins followed by protein addition measured for 60 mins; format: protein-complex assay
# How it was run: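 Ki measured against recombinant human TF/FVIIa enzyme at room temperature (25 °C) and averaged from two experiments.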
# Plasma = experiment: Anticoagulant activity in F7-deficient human plasma assessed as concentration required to double prothrombin time; format: functional
# [2] = molecular target: Vitamin K-dependent protein C (Homo sapiens, UniProt P04070); experiment: Inhibition of human APC measured for 30 mins
# How it was run: (§1)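 Ki measured against purified human enzymes (APC, FXa, FIXa, plasma kallikrein, thrombin, trypsin) at room temperature (25 °C) and averaged from two experiments.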
# Kallikrein-1 = Kallikrein-1 (Homo sapiens, UniProt P06870); experiment: Inhibition of human tissue kallikrein 1 measured for 30 mins
# How it was run: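 Purified human tissue kallikrein-1 assayed at 37 °C. Ki averaged from two experiments.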
# Prothrombin = Prothrombin (Homo sapiens, UniProt P00734); experiment: Inhibition of human thrombin using S2238 as substrate measured for 30 mins; how it was run: as §1
# Coagulation factor IX = Coagulation factor IX (Homo sapiens, UniProt P00740); experiment: Inhibition of human F9a measured for 30 mins; how it was run: as §1
# Plasma kallikrein = Plasma kallikrein (Homo sapiens, UniProt P03952); experiment: Inhibition of human plasma kallikrein using S2302 as substrate measured for 30 mins; how it was run: as §1
# Coagulation factor X = Coagulation factor X (Homo sapiens, UniProt P00742); experiment: Inhibition of human F10a using S2222 as substrate measured for 30 mins; how it was run: as §1
# Trypsin = Trypsin (Homo sapiens, UniProt P07477+P07478+P35030); experiment: Inhibition of human trypsin measured for 30 mins; format: protein assay; how it was run: as §1
# Coagulation factor VII/tissue factor, sequence (P08709 61-212 limits assumed): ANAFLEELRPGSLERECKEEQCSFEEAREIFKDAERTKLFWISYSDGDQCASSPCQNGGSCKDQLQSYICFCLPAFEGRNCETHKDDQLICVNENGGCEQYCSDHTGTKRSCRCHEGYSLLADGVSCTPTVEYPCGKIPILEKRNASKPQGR
# Coagulation factor VII/tissue factor, sequence (P08709 213-466 limits assumed): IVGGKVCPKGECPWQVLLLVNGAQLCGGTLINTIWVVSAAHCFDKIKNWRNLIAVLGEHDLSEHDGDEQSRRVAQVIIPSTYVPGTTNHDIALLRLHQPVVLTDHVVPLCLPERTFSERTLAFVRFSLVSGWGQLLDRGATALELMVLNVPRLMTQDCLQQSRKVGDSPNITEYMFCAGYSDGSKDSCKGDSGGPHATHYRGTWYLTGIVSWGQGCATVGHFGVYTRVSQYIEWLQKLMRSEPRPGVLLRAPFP
# Coagulation factor VII/tissue factor, sequence (P13726 33-295 partner limits assumed): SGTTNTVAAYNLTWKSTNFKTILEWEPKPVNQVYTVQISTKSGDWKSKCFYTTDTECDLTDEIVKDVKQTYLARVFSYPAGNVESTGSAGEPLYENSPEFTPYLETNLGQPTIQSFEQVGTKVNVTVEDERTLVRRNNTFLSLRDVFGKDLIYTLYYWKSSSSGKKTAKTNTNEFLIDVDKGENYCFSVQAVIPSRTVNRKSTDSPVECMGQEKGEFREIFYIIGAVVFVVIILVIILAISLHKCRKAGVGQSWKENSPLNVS
# Plasma kallikrein, sequence (P03952 20-390 limits assumed): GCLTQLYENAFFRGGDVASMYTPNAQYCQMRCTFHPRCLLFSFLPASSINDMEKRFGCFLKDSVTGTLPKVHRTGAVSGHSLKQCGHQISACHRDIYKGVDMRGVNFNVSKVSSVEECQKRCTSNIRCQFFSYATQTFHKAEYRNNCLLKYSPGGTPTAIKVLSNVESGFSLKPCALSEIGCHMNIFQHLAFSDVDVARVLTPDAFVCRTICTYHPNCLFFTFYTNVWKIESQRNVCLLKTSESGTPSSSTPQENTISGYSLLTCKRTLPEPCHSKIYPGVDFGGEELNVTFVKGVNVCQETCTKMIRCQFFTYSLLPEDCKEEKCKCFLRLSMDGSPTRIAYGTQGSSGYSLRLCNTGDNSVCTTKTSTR
# Plasma kallikrein, sequence (P03952 391-638 limits assumed): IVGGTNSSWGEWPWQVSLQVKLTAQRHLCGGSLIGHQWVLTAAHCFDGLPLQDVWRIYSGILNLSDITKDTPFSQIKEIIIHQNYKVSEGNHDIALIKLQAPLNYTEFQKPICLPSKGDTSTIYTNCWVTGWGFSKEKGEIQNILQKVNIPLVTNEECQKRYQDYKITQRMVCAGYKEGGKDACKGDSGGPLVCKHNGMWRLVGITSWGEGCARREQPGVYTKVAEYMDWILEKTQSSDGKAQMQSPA
# Kallikrein-1, sequence (P06870 whole entry): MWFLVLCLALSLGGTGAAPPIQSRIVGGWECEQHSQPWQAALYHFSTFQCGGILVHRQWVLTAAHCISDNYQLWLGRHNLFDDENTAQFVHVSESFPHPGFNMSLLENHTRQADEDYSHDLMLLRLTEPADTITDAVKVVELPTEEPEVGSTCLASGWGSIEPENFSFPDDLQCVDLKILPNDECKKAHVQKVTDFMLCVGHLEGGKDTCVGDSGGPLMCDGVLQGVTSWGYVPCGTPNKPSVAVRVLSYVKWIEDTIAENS
# Coagulation factor X, sequence (P00742 41-179 limits assumed): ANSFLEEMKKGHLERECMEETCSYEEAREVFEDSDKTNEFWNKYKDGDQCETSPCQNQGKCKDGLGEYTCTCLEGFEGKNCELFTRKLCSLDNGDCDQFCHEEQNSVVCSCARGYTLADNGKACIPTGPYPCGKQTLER
# Coagulation factor X, sequence (P00742 235-488 limits assumed): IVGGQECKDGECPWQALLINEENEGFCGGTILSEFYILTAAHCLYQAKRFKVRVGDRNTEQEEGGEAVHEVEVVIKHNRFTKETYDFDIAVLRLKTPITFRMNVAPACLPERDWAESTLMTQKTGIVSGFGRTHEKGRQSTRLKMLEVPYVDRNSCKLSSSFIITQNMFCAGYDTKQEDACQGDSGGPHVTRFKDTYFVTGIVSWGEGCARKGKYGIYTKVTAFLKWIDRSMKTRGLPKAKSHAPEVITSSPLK
# Vitamin K-dependent protein C, sequence (P04070 43-197 limits assumed): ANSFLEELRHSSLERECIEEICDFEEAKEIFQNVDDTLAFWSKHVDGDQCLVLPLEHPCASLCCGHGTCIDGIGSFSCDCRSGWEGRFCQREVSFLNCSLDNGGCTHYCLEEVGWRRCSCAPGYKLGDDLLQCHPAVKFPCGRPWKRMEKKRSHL
# Vitamin K-dependent protein C, sequence (P04070 212-461 limits assumed): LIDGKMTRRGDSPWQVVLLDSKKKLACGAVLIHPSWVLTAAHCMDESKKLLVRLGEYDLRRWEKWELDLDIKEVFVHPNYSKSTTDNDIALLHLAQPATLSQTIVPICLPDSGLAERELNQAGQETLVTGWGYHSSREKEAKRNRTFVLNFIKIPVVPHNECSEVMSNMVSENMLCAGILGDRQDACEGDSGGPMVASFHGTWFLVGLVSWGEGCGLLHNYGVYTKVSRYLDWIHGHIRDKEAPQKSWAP
# Coagulation factor IX, sequence (P00740 47-191 limits assumed): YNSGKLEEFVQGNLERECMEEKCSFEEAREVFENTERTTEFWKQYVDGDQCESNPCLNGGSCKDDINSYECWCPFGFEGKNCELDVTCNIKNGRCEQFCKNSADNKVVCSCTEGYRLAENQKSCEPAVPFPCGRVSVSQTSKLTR
# Coagulation factor IX, sequence (P00740 227-461 limits assumed): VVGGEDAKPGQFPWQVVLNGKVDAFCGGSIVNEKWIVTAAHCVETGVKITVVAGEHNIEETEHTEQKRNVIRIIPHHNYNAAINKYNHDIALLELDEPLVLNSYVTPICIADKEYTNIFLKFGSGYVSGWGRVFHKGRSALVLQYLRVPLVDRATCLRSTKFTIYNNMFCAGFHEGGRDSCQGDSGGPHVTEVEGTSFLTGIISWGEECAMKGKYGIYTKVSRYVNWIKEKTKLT
SMILES,Ki [1] [nM],Ki [2] [nM],Ki (Kallikrein-1) [nM],Ki (Prothrombin) [nM],Ki (Coagulation factor IX) [nM],Ki (Plasma kallikrein) [nM],Ki (Coagulation factor X) [nM],Ki (Trypsin) [nM],2PT (Plasma) [µM]
CC(=O)Nc1ccc(S(=O)(=O)C(C)C)c([C@H]2CCCN2C(=O)[C@H](Nc2ccc3c(N)nccc3c2)c2ccccc2)c1,8,–,–,–,–,–,–,–,12
CCS(=O)(=O)c1ccc2cc1CNC(=O)[C@H](Nc1ccc3c(N)nccc3c1)c1ccc(cc1)CCCC(=O)N2,8,1300,100,5800,> 35000,4600,3200,3600,1.6
CC(=O)Nc1cccc(CNC(=O)C(Nc2ccc3c(N)nccc3c2)c2ccccc2)c1 (stereo not drawn),10000,–,–,–,–,–,–,–,–
Nc1nccc2cc(NC(C(=O)NCc3ccccc3)c3ccccc3)ccc12 (stereo not drawn),54000,–,–,–,–,–,–,–,–
CCS(=O)(=O)c1ccc2cc1CNC(=O)[C@H](Nc1ccc(C(=N)N)cc1)c1ccc(cc1)CCCC(=O)N2,0.7,41,1900,180,34000,50,5500,58,0.42
CC(C)(C)S(=O)(=O)c1ccc2cc1CNC(=O)C(Nc1ccc3c(N)nccc3c1)c1ccc(cc1)CCCC(=O)N2 (racemic),30,14000,22,> 13000,> 35000,> 6000,4800,> 6000,8.6
CCS(=O)(=O)c1ccc2cc1CNC(=O)[C@H](Nc1ccc3c(N)nccc3c1)c1ccc(c(C)c1)CCCC(=O)N2,1.6,830,100,6700,16000,1700,1000,2700,1.2
CC(C)S(=O)(=O)c1ccc2cc1CNC(=O)[C@H](Nc1ccc3c(N)nccc3c1)c1ccc(cc1)CCCC(=O)N2,5.2,1800,100,4000,> 35000,3600,3300,3000,1.4

# Continued, in another order:
Ki [1] [nM],Ki [2] [nM],Ki (Kallikrein-1) [nM],Ki (Prothrombin) [nM],Ki (Coagulation factor IX) [nM],Ki (Plasma kallikrein) [nM],Ki (Coagulation factor X) [nM],Ki (Trypsin) [nM],SMILES,2PT (Plasma) [µM]
920,–,–,–,–,–,–,–,Nc1nccc2cc(NC3C(=O)NCc4cccc(c4)NC(=O)CCCc4ccc3cc4)ccc12 (stereo not drawn),–
400,2800,18,> 13000,> 35000,> 6000,> 9000,> 6000,Nc1nccc2cc(N[C@H]3C(=O)NCc4cccc(c4)NC(=O)CCCc4ccc3cc4)ccc12,26
> 18000,–,–,–,–,–,–,–,Nc1nccc2cc(N[C@@H]3C(=O)NCc4cccc(c4)NC(=O)CCCc4ccc3cc4)ccc12,–
4600,–,–,–,–,–,–,–,Nc1nccc2cc(NC3C(=O)NCc4cccc(c4)NC(=O)CCCOc4ccc3cc4)ccc12 (stereo not drawn),–
4600,–,–,–,–,–,–,–,Nc1nccc2cc(NC3C(=O)NCc4cccc(c4)NC(=O)CCc4ccc3cc4)ccc12 (stereo not drawn),–
6100,–,–,–,–,–,–,–,Nc1nccc2cc(NC3C(=O)NCc4cccc(c4)NC(=O)CCCCc4ccc3cc4)ccc12 (stereo not drawn),–
